# From PubChem BioAssay
# Activity calls are given as the source filed them.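 Rule for the calls, unless noted: active = fluorescence slope higher than the sample average by over 3 SD (cut at about -0.22 in these data, passing the limit was not always enough); inactive = the rest.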
# Experiments:
# [1] = inhibitors of TNFa-induced NFkB p65 translocation, primary screen, imaging, HUVEC, MLSMR starter and 10KST1 sets (AID 438;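 active = inhibition above 20% together with a positive visual image hit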;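 note: compound added about 3h40 before a 20 min TNFalpha stimulation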;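 for inhibition: signal is the nuclear over cytoplasmic p65 intensity ratio per well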); conditions: HUVEC TNFa-induced p65 nuclear translocation; cell count: measured here: nuclei count (cytotoxicity indicator), at 2.08 µM; inhibition: at 2 µM, stronger effect = higher value, 0% TNFa-plus-vehicle, 100% no-TNFa wells
# [2] = inhibitors of mutant huntingtin aggregation, primary screen, imaging, exon1htt(103Q)mCFP cells, high-content imaging (AID 483;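 active = visual image review flags a hit and inhibition of aggregation exceeds 20%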;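 note: compound exposure lasted 3 days before fixation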;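 for nuclei count: percent of the per-plate median nuclei count of sample wells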); conditions: exon1htt(103Q)mCFP cell line, aggregate imaging, at 2 µM; inhibition of aggregation: stronger effect = higher value; nuclei count: measured here: cell count, toxicity
# [3] = inhibitors of E-selectin induction by TNFa, primary screen, imaging, HUVEC, immunofluorescence, MLSMR starter and 10KST1 sets (AID 487;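 active = visually confirmed hit in the image check and inhibition above 20%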;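 for inhibition: signal is fraction of cell area covered by stained E-selectin grains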;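 for nuclei count: 100% = median nuclei count of all wells on the same plate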); conditions: HUVEC TNFalpha-induced E-selectin immunofluorescence imaging, at 2 µM; inhibition: stronger effect = higher value; nuclei count: measured here: cell number, toxicity
# [4] = target: Voltage-gated potassium channel subunit beta-2 (Rattus norvegicus) (UniProt P62483); test: KvBeta enzyme negative modulators, primary screen, biochemical, NADPH fluorescence (AID 622); conditions: recombinant KvBeta, 4-cyanobenzaldehyde reduction, at 10 µM, stronger effect = higher value;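 note: slope of raw intensity against log time taken from 70 to 1610 s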
# [5] = target: Voltage-gated potassium channel subunit beta-2 (Rattus norvegicus) (UniProt P62483); test: KvBeta positive modulators, primary screen, biochemical, NADPH fluorescence (AID 623;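 active = NADPH fluorescence slope more negative than the mean of all samples by about 3 SD, 99.7% confidence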;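 note: fluorescence intensity change per second fitted from 20 to 320 s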); conditions: Recombinant KvBeta, NADPH fluorescence decrease slope, 10 min; at 10 µM; stronger effect = lower value
# [6] = target: Muscarinic acetylcholine receptor M4 (Homo sapiens) (UniProt P08173); test: compounds altering M4/GIRK thallium flux, either direction, primary screen, M4 allosteric agonist project, cell-based, HEK293 M4/GIRK, BTC-AM (AID 625;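 active = fluorescence slope after compound addition differing from the mean of all tested samples at 99.7% confidence, mostly higher but some lower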;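 note: thallium influx through GIRK channels coupled to M4 in HEK293 cells with BTC-AM dye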); conditions: at 10 µM, actives lie on both sides
# Method in brief: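 System: HEK293 cells with M4 receptor and GIRK channels | Incubation: Cells overnight at 37 °C, BTC-AM loading 1 h, reads 2 min total | Technique: Kinetic BTC-AM fluorescence sampled at 1 Hz, 10 s pre-addition baseline | Measure: Post-addition slope, 15–24 s, of baseline-normalized fluorescence | Control set: Carbachol positive, DMSO negative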
# [7] = inhibitors of Sendai virus-induced IRF3 signaling, primary screen, TLR/RLR signaling modifier project, cell-based, Sendai virus stimulus, luciferase, 10K MLSCN set (AID 602276;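 active = inhibition at or above 50% at 10 µM; inactive = inhibition below 50%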;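 note: firefly luciferase from ISG56 promoter only with Renilla not read in this screen; 0% = Sendai virus plus DMSO and 100% = medium plus DMSO without virus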); conditions: HEK293 RL24 IRF3 luciferase reporter, at 10 µM, stronger effect = higher value
# [8] = inhibitors of poly I:C-induced TLR3 signaling, primary screen, cell-based, poly I:C stimulus, luciferase, 10K MLSCN set (AID 602277;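 active = inhibition of the reporter signal at or above 50%; inactive = inhibition below 50%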); conditions: HEK293-TLR3 RL24 IRF3 luciferase reporter, at 10 µM, stronger effect = higher value
# Muscarinic acetylcholine receptor M4 (Homo sapiens), sequence (P08173 whole entry, looked up): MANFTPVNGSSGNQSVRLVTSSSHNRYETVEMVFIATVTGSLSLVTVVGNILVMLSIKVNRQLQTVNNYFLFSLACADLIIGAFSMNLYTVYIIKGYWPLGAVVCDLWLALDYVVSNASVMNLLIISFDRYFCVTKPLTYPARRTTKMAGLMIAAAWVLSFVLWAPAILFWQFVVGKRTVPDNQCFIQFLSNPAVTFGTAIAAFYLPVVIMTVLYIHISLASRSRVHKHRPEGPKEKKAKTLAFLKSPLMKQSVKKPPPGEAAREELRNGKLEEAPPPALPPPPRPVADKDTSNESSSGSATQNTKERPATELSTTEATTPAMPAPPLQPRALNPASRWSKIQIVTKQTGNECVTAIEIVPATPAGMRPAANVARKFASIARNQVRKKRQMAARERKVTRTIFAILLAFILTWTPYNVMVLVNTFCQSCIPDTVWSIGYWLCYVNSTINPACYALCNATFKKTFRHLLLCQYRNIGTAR
# Voltage-gated potassium channel subunit beta-2 (Rattus norvegicus), sequence (P62483 whole entry, looked up): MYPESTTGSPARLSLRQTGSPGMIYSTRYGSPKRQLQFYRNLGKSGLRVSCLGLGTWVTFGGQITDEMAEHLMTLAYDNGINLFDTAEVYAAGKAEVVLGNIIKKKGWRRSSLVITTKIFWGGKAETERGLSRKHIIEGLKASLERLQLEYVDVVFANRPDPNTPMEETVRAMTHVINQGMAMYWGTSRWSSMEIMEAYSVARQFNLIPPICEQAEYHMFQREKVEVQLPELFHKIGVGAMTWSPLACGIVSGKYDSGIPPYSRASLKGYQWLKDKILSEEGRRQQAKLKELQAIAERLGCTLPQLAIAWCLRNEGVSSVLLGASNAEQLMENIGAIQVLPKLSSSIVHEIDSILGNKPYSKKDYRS
SMILES,cell count [1],inhibition [1],inhibition of aggregation [2],nuclei count [2] [%],inhibition [3],nuclei count [3] [%],fluorescence slope [4],NADPH fluorescence slope [5],fluorescence slope [6],inhibition [7],inhibition [8]
CCn1c(SCC(=O)Nc2nccs2)nnc1-c1ccncc1,331,-1.4% (inactive),-8.7% (inactive),110,-20.2% (inactive),129,-0.454 (inactive),-2.4e-05 (inactive),0.00633 (inactive),14.8% (inactive),21.3% (inactive)
CCSc1nnc(NC(=O)c2nn(C(C)C)c(=O)c3ccccc23)s1,221,3.9% (inactive),15.4% (inactive),71.5,31.6% (inactive),94,-0.408 (inactive),-0.000337 (inactive),0.00464 (inactive),9.39% (inactive),11.7% (inactive)
Cc1ccc(C(=O)Nc2nc3c(s2)CCCC3)o1,341,-4% (inactive),-8.3% (inactive),101,-96.9% (inactive),120,-0.561 (inactive),-4.4e-05 (inactive),0.00262 (inactive),-30.4% (inactive),-89.5% (inactive)
Cc1coc(NC(=O)CSc2nc(-c3ccncc3)cc(C(F)(F)F)c2C#N)n1,740,-7.9% (inactive),16.1% (inactive),86.8,-29.3% (inactive),115,-0.471 (inactive),-2.9e-05 (inactive),0.00557 (inactive),5.59% (inactive),8.54% (inactive)
COC(=O)c1ccccc1S(=O)(=O)N(CCCN1CCOCC1)Cc1cccs1,328,2.1% (inactive),2.9% (inactive),104,-43.1% (inactive),115,-0.502 (inactive),1.2e-05 (inactive),0.00684 (inactive),14% (inactive),19.2% (inactive)
CCOC(=O)N1CCN(S(=O)(=O)c2cc(Cl)c(OC)cc2Cl)CC1,364,-9.8% (inactive),-8.2% (inactive),100,-101% (inactive),112,-0.509 (inactive),4.3e-05 (inactive),0.00536 (inactive),-2.67% (inactive),1.26% (inactive)
Cc1ccc(S(=O)(=O)c2nc(-c3ccco3)oc2SCC(=O)NCC2CCCO2)cc1 (stereo not drawn),822,-8% (inactive),4% (inactive),104,-16.1% (inactive),109,-0.458 (inactive),-4.2e-05 (inactive),0.00374 (inactive),15.8% (inactive),18.5% (inactive)
COC(=O)c1cc(NC(=O)C2CC=CCC2C(=O)O)cc(C(=O)OC)c1 (stereo not drawn),800,-6.9% (inactive),-7.4% (inactive),108,5.2% (inactive),97.7,-0.536 (inactive),-4.3e-05 (inactive),0.00439 (inactive),9.55% (inactive),7.94% (inactive)
CCOC(=O)Nc1c(C(=O)OC)[nH]c2cccc(OC)c12,526,-0.5% (inactive),-15.7% (inactive),109,-32.4% (inactive),126,-0.478 (inactive),3e-05 (inactive),0.00517 (inactive),-7.18% (inactive),-3.25% (inactive)
COCCCn1c(SCC(=O)N2CCc3ccccc32)nnc1-c1ccoc1C,238,-3.2% (inactive),2.7% (inactive),56.1,42.5% (inactive),56.1,-0.548 (inactive),-5.6e-05 (inactive),0.00429 (inactive),20.2% (inactive),19.6% (inactive)
CCOC(=O)C(CC)Sc1ncnc2nc[nH]c12 (stereo not drawn),351,1.9% (inactive),-18.9% (inactive),98.7,-46% (inactive),123,-0.555 (inactive),-2.8e-05 (inactive),0.00496 (inactive),3.43% (inactive),5.34% (inactive)
COc1ccc(Cl)cc1C(=O)n1nc(C)cc1C,346,-3.3% (inactive),-15% (inactive),106,-31% (inactive),118,-0.355 (inactive),-1.5e-05 (inactive),0.00581 (inactive),-16.7% (inactive),-14.6% (inactive)
CCOc1ccc(S(=O)(=O)Nc2ccccc2C(=O)Nc2ccccc2N2CCOCC2)cc1,322,-2.1% (inactive),17.2% (inactive),94.9,-24.9% (inactive),106,-0.522 (inactive),-3.2e-05 (inactive),0.00582 (inactive),11.5% (inactive),25.7% (inactive)
O=c1cc(-c2ccc(Cl)cc2)[nH][nH]1,523,-2.4% (inactive),10.1% (inactive),104,54.7% (inactive),47.1,-0.27 (inactive),-4.3e-05 (inactive),0.00862 (inactive),15.8% (inactive),-16.8% (inactive)
COc1ccccc1N1CCN(C(=O)c2oc3cc(C)c(C)cc3c2C)CC1,355,1.3% (inactive),-10.8% (inactive),101,-46.9% (inactive),87.3,-0.546 (inactive),2.2e-05 (inactive),0.00423 (inactive),21.1% (inactive),15% (inactive)
COc1ccccc1C(O)P(=O)(OC(C)C)c1ccc(N(C)C)cc1 (stereo not drawn),665,-3.9% (inactive),6.1% (inactive),122,0% (inactive),106,-0.553 (inactive),2.2e-06 (inactive),0.00553 (inactive),7.42% (inactive),11% (inactive)
CC1CCN(CCCNC(=O)c2cn(C)c3ccc(S(=O)(=O)N4CCCC4)cc3c2=O)CC1,515,1.8% (inactive),0% (inactive),93.4,18.8% (inactive),61.5,-0.321 (inactive),-5.9e-05 (inactive),0.00713 (inactive),3.75% (inactive),21.7% (inactive)
CCn1cc(C(=O)Nc2cc3c(cc2NC(C)=O)OCCO3)c(=O)c2ccc(C)nc21,315,5.7% (inactive),-17.4% (inactive),114,-39.4% (inactive),115,-0.49 (inactive),-0.000144 (active),0.00463 (inactive),18.1% (inactive),16.9% (inactive)
O=C(COC(=O)C1(c2ccccc2F)CCCC1)NC1CCS(=O)(=O)C1 (stereo not drawn),804,-6.9% (inactive),-2.4% (inactive),124,-14.4% (inactive),106,-0.578 (inactive),-7.2e-06 (inactive),0.00752 (inactive),-1.97% (inactive),9.43% (inactive)
COc1ccc(OC)c(S(=O)(=O)Nc2ccccc2C(=O)O)c1,702,-4.4% (inactive),0% (inactive),100,35.6% (inactive),85.9,-0.569 (inactive),1.5e-05 (inactive),0.0048 (inactive),23.8% (inactive),18.9% (inactive)
Cc1ccc(S(=O)(=O)n2nc(OC(=O)c3ccco3)cc2N)cc1,512,-8.3% (inactive),-12% (inactive),115,-8.9% (inactive),150,-0.554 (inactive),-9.4e-05 (inactive),0.00488 (inactive),-8.24% (inactive),-6.95% (inactive)
COc1ccc(CNC(=O)c2cc(-c3ccc(OC)c(OC)c3)on2)cc1,383,-7.2% (inactive),2% (inactive),104,21.5% (inactive),110,-0.206 (inactive),-1.8e-05 (inactive),0.00919 (inactive),15.2% (inactive),-6.13% (inactive)
Cc1c(NC(=O)C2CCCNC2=O)c(=O)n(-c2ccccc2)n1C (stereo not drawn),394,-2.2% (inactive),-1.6% (inactive),101,-36.5% (inactive),106,-0.495 (inactive),3.2e-05 (inactive),0.00472 (inactive),11.5% (inactive),6.36% (inactive)
Cc1cc2c(nn1)CCC/C2=N\O,350,4.3% (inactive),9.7% (inactive),99.1,14.6% (inactive),110,-0.552 (inactive),2.3e-05 (inactive),0.00403 (inactive),17.4% (inactive),19.5% (inactive)
CCn1cc(C2=NOC(C(=O)Nc3cc(C)nn3-c3ccccc3)C2)c(C)n1 (stereo not drawn),542,-3.4% (inactive),11.1% (inactive),93.2,-52.6% (inactive),84.5,-0.448 (inactive),9.7e-06 (inactive),0.00533 (inactive),-1.87% (inactive),98.7% (active)
Cc1cc(C2C(C#N)=C(N)SC(N)=C2C#N)c(C)s1,755,-5% (inactive),-30.7% (inactive),102,-27.1% (inactive),130,-0.573 (inactive),-8.5e-05 (inactive),0.00245 (inactive),8.05% (inactive),20.2% (inactive)
CN1CCCC(OC(=O)COc2ccc(Br)cc2)C1 (stereo not drawn),430,-3.5% (inactive),2.1% (inactive),97,-63.5% (inactive),87.2,-0.489 (inactive),0.000124 (inactive),0.0054 (inactive),-9.52% (inactive),-1.12% (inactive)
O=S(=O)(NCC1CCCO1)c1ccc(S(=O)(=O)N2CCc3ccccc3C2)cc1 (stereo not drawn),685,-4.3% (inactive),-21.6% (inactive),97.8,-132% (inactive),140,-0.525 (inactive),-3.8e-05 (inactive),0.00466 (inactive),19.5% (inactive),19.5% (inactive)
